According to ChEMBL document CHEMBL4387704, “Design, synthesis and biological evaluation of novel isoindolinone derivatives as potent histone deacetylase inhibitors” (Eur J Med Chem, 2019):
Active and inactive are the calls of the source. No cut-off for these calls is given here.

Tests used:
[1] = target: Protein deacetylase HDAC6 (Homo sapiens) (UniProt Q9UBN7); assay: Inhibition of HDAC6 (unknown origin) using Fluor de Lys substrate by fluorescence assay relative to control
In short: (§1)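 Recombinant HDAC isoform assays run by a contract lab. Compounds in DMSO, 10-dose IC50 mode, 3-fold serial dilution from 50 μM. Duplicate runs; IC50 from curve fitting.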

Histone deacetylase 11 = Histone deacetylase 11 (Homo sapiens, UniProt Q96DB2); assay: Inhibition of HDAC11 (unknown origin) using Fluor de Lys substrate by fluorescence assay relative to control; in short: as §1
Histone deacetylase 11, sequence (Q96DB2 whole entry): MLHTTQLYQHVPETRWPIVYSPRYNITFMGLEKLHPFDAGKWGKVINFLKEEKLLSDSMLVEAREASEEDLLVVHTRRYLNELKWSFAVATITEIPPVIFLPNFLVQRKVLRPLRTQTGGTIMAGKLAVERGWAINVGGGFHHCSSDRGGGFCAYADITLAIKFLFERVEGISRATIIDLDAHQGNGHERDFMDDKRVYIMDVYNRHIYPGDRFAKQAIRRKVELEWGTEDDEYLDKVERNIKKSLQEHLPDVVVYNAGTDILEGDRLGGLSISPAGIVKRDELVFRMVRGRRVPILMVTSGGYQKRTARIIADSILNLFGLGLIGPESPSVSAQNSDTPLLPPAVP

A549 = assay: Growth inhibition of human A549 cells assessed as cell growth inhibition at 10 uM incubated for 48 hrs by sulforhodamine B assay; type: functional; details: A549, 48 h, read-out: GI
NCI-H23 = assay: Growth inhibition of human NCI-H23 cells assessed as cell growth inhibition at 10 uM incubated for 48 hrs by sulforhodamine B assay; type: functional; details: NCI-H23, 48 h, read-out: GI
NCI-H460 = assay: Growth inhibition of human NCI-H460 assessed as cell growth inhibition at 10 uM incubated for 48 hrs by sulforhodamine B assay; type: functional; details: NCI-H460, 48 h, read-out: GI
HCT-116 = assay: Growth inhibition of human HCT116 cells assessed as cell growth inhibition at 10 uM incubated for 48 hrs by sulforhodamine B assay; type: functional; details: HCT-116, 48 h, read-out: GI
SF-268 = assay: Growth inhibition of human SF268 cells assessed as cell growth inhibition at 10 uM incubated for 48 hrs by sulforhodamine B assay; type: functional; details: SF-268, 48 h, read-out: GI
DU-145 = assay: Growth inhibition of human DU145 cells assessed as cell growth inhibition at 10 uM incubated for 48 hrs by sulforhodamine B assay; type: functional; details: DU-145, 48 h, read-out: GI
PC-3 = assay: Growth inhibition of human PC3 cells assessed as cell growth inhibition at 10 uM incubated for 48 hrs by sulforhodamine B assay; type: functional; details: PC-3, 48 h, read-out: GI
UO-31 = assay: Growth inhibition of human UO31 cells assessed as cell growth inhibition at 10 uM incubated for 48 hrs by sulforhodamine B assay; type: functional; details: UO-31, 48 h, read-out: GI
SN12C = assay: Growth inhibition of human SN12C cells assessed as cell growth inhibition at 10 uM incubated for 48 hrs by sulforhodamine B assay; type: functional; details: read-out: GI
RXF 393 = assay: Growth inhibition of human RXF393 cells assessed as cell growth inhibition at 10 uM incubated for 48 hrs by sulforhodamine B assay; type: functional; details: RXF 393, 48 h, read-out: GI
ACHN = assay: Growth inhibition of human ACHN cells assessed as cell growth inhibition at 10 uM incubated for 48 hrs by sulforhodamine B assay; type: functional; details: read-out: GI
SNB-19 = assay: Growth inhibition of human SNB19 cells assessed as cell growth inhibition at 10 uM incubated for 48 hrs by sulforhodamine B assay; type: functional; details: SNB-19, 48 h, read-out: GI
LOX IMVI = assay: Growth inhibition of human LOXIMVI cells assessed as cell growth inhibition at 10 uM incubated for 48 hrs by sulforhodamine B assay; type: functional; details: read-out: GI
M14 = assay: Growth inhibition of human M14 cells assessed as cell growth inhibition at 10 uM incubated for 48 hrs by sulforhodamine B assay; type: functional; details: M14, 48 h, read-out: GI
MDA-MB-435 = assay: Growth inhibition of human MDA-MB-435 cells assessed as cell growth inhibition at 10 uM incubated for 48 hrs by sulforhodamine B assay; type: functional; details: MDA-MB-435, 48 h, read-out: GI
SK-MEL-2 = assay: Growth inhibition of human SK-MEL-2 cells assessed as cell growth inhibition at 10 uM incubated for 48 hrs by sulforhodamine B assay; type: functional; details: SK-MEL-2, 48 h, read-out: GI
SK-MEL-28 = assay: Growth inhibition of human SK-MEL-28 cells assessed as cell growth inhibition at 10 uM incubated for 48 hrs by sulforhodamine B assay; type: functional; details: SK-MEL-28, 48 h, read-out: GI
SK-MEL-5 = assay: Growth inhibition of human SK-MEL-5 cells assessed as cell growth inhibition at 10 uM incubated for 48 hrs by sulforhodamine B assay; type: functional; details: SK-MEL-5, 48 h, read-out: GI
UACC-257 = assay: Growth inhibition of human UACC257 cells assessed as cell growth inhibition at 10 uM incubated for 48 hrs by sulforhodamine B assay; type: functional; details: UACC-257, 48 h, read-out: GI
UACC-62 = assay: Growth inhibition of human UACC62 cells assessed as cell growth inhibition at 10 uM incubated for 48 hrs by sulforhodamine B assay; type: functional; details: UACC-62, 48 h, read-out: GI
OVCAR-4 = assay: Growth inhibition of human OVCAR4 cells assessed as cell growth inhibition at 10 uM incubated for 48 hrs by sulforhodamine B assay; type: functional; details: OVCAR-4, 48 h, read-out: GI
OVCAR-5 = assay: Growth inhibition of human OVCAR5 cells assessed as cell growth inhibition at 10 uM incubated for 48 hrs by sulforhodamine B assay; type: functional; details: OVCAR-5, 48 h, read-out: GI
OVCAR-8 = assay: Growth inhibition of human OVCAR8 cells assessed as cell growth inhibition at 10 uM incubated for 48 hrs by sulforhodamine B assay; type: functional; details: OVCAR-8, 48 h, read-out: GI
BT-549 = assay: Growth inhibition of human BT549 cells assessed as cell growth inhibition at 10 uM incubated for 48 hrs by sulforhodamine B assay; type: functional; details: BT-549, 48 h, read-out: GI
Hs-578T = assay: Growth inhibition of human Hs 578T cells assessed as cell growth inhibition at 10 uM incubated for 48 hrs by sulforhodamine B assay; type: functional; details: read-out: GI
MDA-MB-231 = assay: Growth inhibition of human MDA-MB-231 cells assessed as cell growth inhibition at 10 uM incubated for 48 hrs by sulforhodamine B assay; type: functional; details: MDA-MB-231, 48 h, read-out: GI
[2] = Metabolic stability in human liver microsomes assessed as half life at 1 uM preincubated for 10 mins followed by NADPH addition measured upto 60 mins by LC-MS/MS analysis; type: ADME, Microsome
In short: (§2)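 Liver microsomes from male SD rat, dog or human at 0.5 mg/mL in 100 mM potassium phosphate pH 7.4 with 1 μM compound. Prewarmed 37 °C 10 min, started with 1 mM NADPH. Stopped at 0, 5, 10, 20, 40, 60 min with cold methanol containing glibenclamide internal standard; supernatant by LC–MS/MS; T1/2 and CLint derived.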

[3] = Metabolic stability in rat liver microsomes assessed as half life at 1 uM preincubated for 10 mins followed by NADPH addition measured upto 60 mins by LC-MS/MS analysis; type: ADME, Microsome; in short: as §2
[4] = Metabolic stability in rat liver microsomes assessed as internal clearance at 1 uM preincubated for 10 mins followed by NADPH addition measured upto 60 mins by LC-MS/MS analysis; type: ADME, Microsome; details: read-out: CLH; in short: as §2
[5] = AUC (0 to t) in Sprague-Dawley rat at 10 mg/kg, po by LC-MS/MS analysis; type: ADME, organism-based; details: in vivo

Protein deacetylase HDAC6 (Homo sapiens), sequence (Q9UBN7 whole entry, canonical isoform): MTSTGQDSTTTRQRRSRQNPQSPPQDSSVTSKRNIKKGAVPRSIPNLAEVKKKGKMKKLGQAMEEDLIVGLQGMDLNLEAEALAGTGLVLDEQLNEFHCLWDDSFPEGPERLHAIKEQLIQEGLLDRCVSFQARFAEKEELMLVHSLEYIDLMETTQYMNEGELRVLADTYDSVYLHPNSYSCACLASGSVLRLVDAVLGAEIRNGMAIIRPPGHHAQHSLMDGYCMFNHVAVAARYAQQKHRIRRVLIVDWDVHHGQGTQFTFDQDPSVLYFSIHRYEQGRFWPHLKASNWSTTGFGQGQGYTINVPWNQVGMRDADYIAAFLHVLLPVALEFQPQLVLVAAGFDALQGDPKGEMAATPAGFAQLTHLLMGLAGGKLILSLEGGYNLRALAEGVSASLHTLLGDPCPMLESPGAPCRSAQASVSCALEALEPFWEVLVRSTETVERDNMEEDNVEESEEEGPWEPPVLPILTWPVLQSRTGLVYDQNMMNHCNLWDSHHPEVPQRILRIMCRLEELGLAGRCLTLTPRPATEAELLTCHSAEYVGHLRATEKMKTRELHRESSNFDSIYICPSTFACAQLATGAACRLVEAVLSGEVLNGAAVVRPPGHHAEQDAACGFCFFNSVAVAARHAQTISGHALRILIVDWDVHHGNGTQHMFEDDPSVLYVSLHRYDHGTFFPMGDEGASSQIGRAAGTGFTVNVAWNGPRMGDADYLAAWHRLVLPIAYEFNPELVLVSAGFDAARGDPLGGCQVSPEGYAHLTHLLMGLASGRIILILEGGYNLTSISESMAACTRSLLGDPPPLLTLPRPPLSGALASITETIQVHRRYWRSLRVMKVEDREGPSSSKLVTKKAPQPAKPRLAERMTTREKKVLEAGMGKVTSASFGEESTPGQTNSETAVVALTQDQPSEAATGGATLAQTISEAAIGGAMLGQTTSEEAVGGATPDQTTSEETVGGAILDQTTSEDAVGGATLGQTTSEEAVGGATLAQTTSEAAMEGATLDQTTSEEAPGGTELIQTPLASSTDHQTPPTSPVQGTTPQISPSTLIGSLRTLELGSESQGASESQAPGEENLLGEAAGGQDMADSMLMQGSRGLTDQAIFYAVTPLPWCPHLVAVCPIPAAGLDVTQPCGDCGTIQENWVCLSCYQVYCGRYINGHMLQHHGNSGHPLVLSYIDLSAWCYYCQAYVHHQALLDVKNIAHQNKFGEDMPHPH

## Nc1cc(F)ccc1NC(=O)c1ccc(CNC(=O)/C=C2\NC(=O)c3ccccc32)cc1
[1]
  inhibition: inactive
Histone deacetylase 11
  IC50: 632 nM
A549
  inhibition of growth at 10 µM: 12.2%
NCI-H23
  inhibition of growth at 10 µM: 26.5%
NCI-H460
  inhibition of growth at 10 µM: 26.8%
HCT-116
  inhibition of growth at 10 µM: 73.3%
SF-268
  inhibition of growth at 10 µM: 36%
DU-145
  inhibition of growth at 10 µM: 13%
PC-3
  inhibition of growth at 10 µM: 39.4%
UO-31
  inhibition of growth at 10 µM: 50.1%
SN12C
  inhibition of growth at 10 µM: 30.8%
RXF 393
  inhibition of growth at 10 µM: 17.5%
ACHN
  inhibition of growth at 10 µM: 15%
SNB-19
  inhibition of growth at 10 µM: 13.6%
LOX IMVI
  inhibition of growth at 10 µM: 15.7%
M14
  inhibition of growth at 10 µM: 29.4%
MDA-MB-435
  inhibition of growth at 10 µM: 28.8%
SK-MEL-2
  inhibition of growth at 10 µM: 52%
SK-MEL-28
  inhibition of growth at 10 µM: 33.8%
SK-MEL-5
  inhibition of growth at 10 µM: 34.7%
UACC-257
  inhibition of growth at 10 µM: 36.6%
UACC-62
  inhibition of growth at 10 µM: 57.8%
OVCAR-4
  inhibition of growth at 10 µM: 21.3%
OVCAR-5
  inhibition of growth at 10 µM: 36.4%
OVCAR-8
  inhibition of growth at 10 µM: 55.9%
BT-549
  inhibition of growth at 10 µM: 6.06%
Hs-578T
  inhibition of growth at 10 µM: 29.3%
MDA-MB-231
  inhibition of growth at 10 µM: 22.4%
[2]
  half-life at 1 µM: 4.87 h
[3]
  half-life at 1 µM: 2.02 h
[4]
  microsomal CLint at 1 µM: 11.7 µL/min/mg
[5]
  AUC(0-t): 1710 ng·h/mL
